Reference: ChEMBL document CHEMBL1212938, “Inhibition of mycobacterial replication by pyrimidines possessing various C-5 functionalities and related 2'-deoxynucleoside analogues using in vitro and in vivo models” (J Med Chem, 2010)
Values after ≈ are worked out from the molar mass of the structure shown. Active and inactive are the calls of the source. The calls are words filed in the database; no cut-off is given here.

Assays:
Salmonella typhimurium = test: Antibacterial activity against Salmonella Typhimurium at 100 ug/ml after 16 to 20 hrs by broth microdilution method; format: functional, organism-based; settings: Salmonella enterica subsp. enterica serovar Typhimurium
Enterococcus faecalis = test: Antibacterial activity against Enterococcus faecalis at 100 ug/ml after 16 to 20 hrs by broth microdilution method; format: functional, organism-based
Pseudomonas aeruginosa = test: Antibacterial activity against Pseudomonas aeruginosa at 100 ug/ml after 16 to 20 hrs by broth microdilution method; format: functional, organism-based
[1] = Cytotoxicity against human HuH7 cells assessed as cell viability at 200 ug/ml after 2 days by XTT assay; format: cell-based; settings: huh-7, 48 h
In short: (§1)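 Huh-7 cells seeded at 1 × 10⁵ cells/well and left to attach 6-8 h. Medium then replaced with compound at 200, 100, 50, 10 or 1 μg/mL, with a DMSO control, and incubated 2 days at 37 °C. Viability by XTT, absorbance read at 450-500 nm.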

[2] = test system: Mycobacterium tuberculosis; test: Antitubercular activity against Mycobacterium tuberculosis H37Ra after 6 days by microplate alamar blue assay; format: functional; settings: 144 h
In short: (§2)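 MABA run in 7H9GC medium, with drug diluted from DMSO stocks made at 100× the highest final concentration. Final levels were 100, 50, 10, 5, 2.5 and 1 μg/mL in triplicate, and the experiment was done three times. Inoculum was 2.5 × 10⁵ CFU/mL final. Alamar Blue plus Tween-80 was added once bacteria-only control wells turned pink, from day 6 on, and plates were read visually and by fluorescence after 24 h. Visual MIC is the lowest concentration preventing the blue-to-pink change. Mean percent inhibition was taken relative to bacteria-only and medium-only wells.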

[3] = test system: Mycobacterium tuberculosis; test: Antitubercular activity against Mycobacterium tuberculosis H37Ra at 50 ug/ml after 6 days by microplate alamar blue assay; format: functional; settings: 144 h; in short: as §2
[4] = test system: Staphylococcus epidermidis; test: Antibacterial activity against Staphylococcus epidermidis at 100 ug/ml after 16 to 20 hrs by broth microdilution method; format: functional, organism-based
Streptococcus pyogenes = test: Antibacterial activity against Streptococcus pyogenes at 100 ug/ml after 16 to 20 hrs by broth microdilution method; format: functional, organism-based
Streptococcus pneumoniae = test: Antibacterial activity against Streptococcus pneumoniae at 100 ug/ml after 16 to 20 hrs by broth microdilution method; format: functional, organism-based
[5] = test system: Mycobacterium tuberculosis; test: Antitubercular activity against Mycobacterium tuberculosis H37Ra at 10 ug/ml after 6 days by microplate alamar blue assay; format: functional; settings: 144 h; in short: as §2
[6] = Cytotoxicity against human HuH7 cells assessed as cell viability after 2 days by XTT assay; format: cell-based, Huh-7; settings: HuH7 cells; in short: as §1
[7] = Cytotoxicity against human HuH7 cells assessed as cell viability at > 200 ug/ml after 2 days by [3H]thymidine incorporation assay; format: cell-based; settings: huh-7, 48 h
Listeria monocytogenes = test: Antibacterial activity against Listeria monocytogenes at 100 ug/ml after 16 to 20 hrs by broth microdilution method; format: functional, organism-based
Escherichia coli = test: Antibacterial activity against Escherichia coli at 100 ug/ml after 16 to 20 hrs by broth microdilution method; format: functional, organism-based
Proteus vulgaris = test: Antibacterial activity against Proteus vulgaris at 100 ug/ml after 16 to 20 hrs by broth microdilution method; format: functional, organism-based
[8] = test system: Mycobacterium tuberculosis; test: Antitubercular activity against Mycobacterium tuberculosis H37Ra at 100 ug/ml after 6 days by microplate alamar blue assay; format: functional; settings: 144 h; in short: as §2
Bacillus subtilis = test: Antibacterial activity against Bacillus subtilis at 100 ug/ml after 16 to 20 hrs by broth microdilution method; format: functional, organism-based
[9] = test system: Mycobacterium tuberculosis; test: Antitubercular activity against Mycobacterium tuberculosis H37Ra at 5 ug/ml after 6 days by microplate alamar blue assay; format: functional; settings: 144 h; in short: as §2
Staphylococcus aureus = test: Antibacterial activity against Staphylococcus aureus at 100 ug/ml after 16 to 20 hrs by broth microdilution method; format: functional, organism-based
[10] = test system: Mycobacterium tuberculosis; test: Antitubercular activity against Mycobacterium tuberculosis H37Ra at 1 ug/ml after 6 days by microplate alamar blue assay; format: functional; settings: 144 h; in short: as §2
[11] = test system: Mycobacterium tuberculosis; test: Antitubercular activity against Mycobacterium tuberculosis H37Ra infected in BALB/c mouse assessed as reduction of CFU counts in spleen at 50 mg/kg, ip administered 5 days after infection for 25 days measured after 3 days last dose; format: functional, organism-based; design: dose 50 mg/kg
In short: (§3)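 Female BALB/c mice, 5–6 weeks old, were infected iv via the tail vein with about 2.5 × 10⁵ CFU of H37Ra in PBS, 5 per group. From day 5, drug was given ip at 50 mg/kg, 5 days/week, for 25 treatment days, in 10% DMSO–saline or poly(ethylene glycol) methyl ether. Controls received diluent only. Three days after the last dose, lung, liver and spleen homogenates were plated on 7H11 agar at 37 °C for up to 4 weeks. Colony counts were done blinded.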

[12] = test system: Mycobacterium tuberculosis; test: Antitubercular activity against Mycobacterium tuberculosis H37Ra infected in BALB/c mouse assessed as reduction of CFU counts in liver at 50 mg/kg, ip administered 5 days after infection for 25 days measured after 3 days last dose; format: functional, organism-based; design: dose 50 mg/kg; in short: as §3
[13] = test system: Mycobacterium tuberculosis; test: Antitubercular activity against Mycobacterium tuberculosis H37Ra infected in BALB/c mouse assessed as reduction of CFU counts in lungs at 50 mg/kg, ip administered 5 days after infection for 25 days measured after 3 days last dose; format: functional, organism-based; design: dose 50 mg/kg; in short: as §3

SMILES	Activity (Salmonella typhimurium)	Activity (Enterococcus faecalis)	Activity (Pseudomonas aeruginosa)	Activity [1]	MIC50 [2] [µg/mL]	inhibition at 50 µg/mL [3] [%]	Activity [4]	Activity (Streptococcus pyogenes)	Activity (Streptococcus pneumoniae)	inhibition at 10 µg/mL [5] [%]	CC50 at 48 h [6] [µg/mL]	Activity [7]	Activity (Listeria monocytogenes)	Activity (Escherichia coli)	Activity (Proteus vulgaris)	inhibition at 100 µg/mL [8] [%]	Activity (Bacillus subtilis)	inhibition at 5 µg/mL [9] [%]	Activity (Staphylococcus aureus)	inhibition at 1 µg/mL [10] [%]	also measured
CCCc1ccc(C#Cc2c[nH]c(=O)[nH]c2=O)cc1	inactive	inactive	inactive	Non-toxic	< 10	55	inactive	inactive	inactive	55	> 100	Non-toxic	inactive	inactive	inactive	90	inactive	0	inactive	–	–
C(C#Cc1ccccn1)#Cc1ccccn1	inactive	inactive	inactive	Non-toxic	< 1	100	inactive	inactive	inactive	100	–	Non-toxic	inactive	inactive	inactive	100	inactive	–	inactive	80	–
O=c1[nH]cc(C#Cc2ccccc2)c(=O)[nH]1	inactive	inactive	inactive	Non-toxic	> 10	90	inactive	inactive	inactive	40	> 100	Non-toxic	inactive	inactive	inactive	90	inactive	–	inactive	–	–
CCCc1cc2c[nH]c(=O)nc2o1	inactive	inactive	inactive	–	100 (≈ 561 µM)	–	inactive	inactive	inactive	0	–	–	inactive	inactive	inactive	50	inactive	–	inactive	–	–
CCCCCc1ccc(C#Cc2c[nH]c(=O)[nH]c2=O)cc1	inactive	inactive	inactive	Non-toxic	10 (≈ 35.4 µM)	50	inactive	inactive	inactive	50	> 100	Non-toxic	inactive	inactive	inactive	90	inactive	0	inactive	–	–
CO[C@H]1/C=C/O[C@@]2(C)Oc3c(C)c(O)c4c(O)c(c(/C=N/N5CCN(C)CC5)c(O)c4c3C2=O)NC(=O)/C(C)=C\C=C\[C@H](C)[C@H](O)[C@@H](C)[C@@H](O)[C@@H](C)[C@H](OC(C)=O)[C@@H]1C [RIFAMPIN]	–	–	–	–	< 1	–	–	–	–	–	–	–	–	–	–	–	–	–	–	100	–
N[C@@H]1CONC1=O [CYCLOSERINE]	–	–	–	–	5 (≈ 49 µM)	–	–	–	–	67	–	–	–	–	–	–	–	50	–	–	Activity [11]: Active; Activity [12]: Active; Activity [13]: Active
NNC(=O)c1ccncc1 [ISONIAZID]	–	–	–	–	< 1	–	–	–	–	–	–	–	–	–	–	–	–	–	–	100	–
